# Source: PubChem
# The list is not random: actives were taken first. Their share in the collection is about 3%.
# PGC1a acetyl inh = inhibitors of PGC1a acetylation signal, primary screen, cell-based, U2OS, AlphaScreen, inhibitor mode | AlphaScreen anti-acetyl-lysine; with virally co-expressed GCN5 acetyltransferase | AID 651687, 2012 | 350,000 tested, 0.17% active | inhibition, % at 15.6 µM;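 active means every replicate shows inhibition of at least 40%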;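 further: 0% = neutral control wells and 100% = positive control wells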
# Ecoli rRNA inh = reduced GFP signal of wild-type E. coli, primary screen, bacterial rRNA inhibitor project, GFP/RFP fluorescence, OD600, single point. AID 720706, 2013. GFP signal change (wild-type ribosome), % (test concentration not listed). 350,000 tested, 1.6% active. E. coli WT GFP vs humanized-ribosome RFP mutants, 24 h; hits give low values; DMSO median 0, no signal -100;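 active means significant combined selectivity score with lowered wild-type GFP, culture density cut under 30%, mutant RFP and density less affected; inactive means any of these conditions unmet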
# Cneo AK release = Cryptococcus neoformans cell lysis inducers, primary screen, AK release luminescence, single concentration. C. neoformans lysis, adenylate kinase release luminescence, 4 h; normalised: neutral wells 0, clomiphene wells 100. lysis activity, % at 15 µM. 360,000 tested, 0.2% active;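 active means mean lysis activity across replicates of at least 80%, whatever share of replicates individually reach that level; inactive means mean lysis activity below 80%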
#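 Assay system: Cryptococcus neoformans yeast cells / Dosing: single-point compound dose / Timing: 4 h at 37 °C static, read 1 h later / Measured by: luminescence of released adenylate kinase using an AK detection reagent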
# S100A4 inh HTS = inhibitors of S100A4-myosin IIA peptide binding, primary screen, biochemical, fluorescence polarization, TAMRA-MyoIIA peptide. inhibition, % at 10.7 µM. 360,000 tested, 0.14% active. Protein S100-A4 (Homo sapiens), P26447. AID 652163, 2013;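 active means mean inhibition of at least 70% across replicates, with every replicate also reaching that level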
# Target sequence (P26447 whole entry, looked up): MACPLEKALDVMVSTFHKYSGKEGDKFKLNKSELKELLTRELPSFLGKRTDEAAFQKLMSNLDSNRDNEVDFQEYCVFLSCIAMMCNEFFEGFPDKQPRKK
#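 Material: human S100A4 monomer with TAMRA-labelled myosin IIA peptide; buffer or medium: HEPES pH 7.2 with CaCl2, KCl, NaCl, DTT, Triton; compound dosing: one concentration per compound; schedule: 5 min incubation before reading; benchmarks: neutral control DMSO, positive control TFP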
# C2C12 statin = suppressors of statin myotoxicity in C2C12 myotubes, primary screen, cell-based, single point, plate reader; C2C12 myotubes + simvastatin, ATP luminescence, 48 h; scaled: DMSO 0, geranylgeraniol control 100; rescue of ATP level, % at 7.49 µM; 330,000 tested, 0.78% active;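 active means mean ATP rescue above about 67%, or every replicate alone reaching that limit, limit read from the data, passing the limit was not always enough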;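 further: myotubes were challenged with 10 µM simvastatin during compound exposure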
# SIRT5 block = SIRT5 desuccinylase inhibitors, primary screen, biochemical, fluorescence imaging, single point, set 5; NAD-dependent protein deacylase sirtuin-5, mitochondrial (Homo sapiens), Q9NXA8; Purified SirT5, succinyl-peptide AMC, trypsin-coupled fluorescence; inhibition, % at 15 µM; 330,000 tested, 1.1% active; AID 652115, 2013; in the data active means inhibition above about 15%
# Target sequence (Q9NXA8 whole entry, looked up): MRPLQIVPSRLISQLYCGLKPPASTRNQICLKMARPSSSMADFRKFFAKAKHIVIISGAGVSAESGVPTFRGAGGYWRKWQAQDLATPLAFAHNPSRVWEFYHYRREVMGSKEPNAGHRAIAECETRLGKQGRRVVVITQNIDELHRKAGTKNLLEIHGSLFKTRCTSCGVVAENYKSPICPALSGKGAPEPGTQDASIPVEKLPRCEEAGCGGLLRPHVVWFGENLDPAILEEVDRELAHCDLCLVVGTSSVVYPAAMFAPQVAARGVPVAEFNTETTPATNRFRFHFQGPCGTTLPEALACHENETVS
# * hit, by the source's call; . = not tested or not shown; + = active, no number; ! = not confirmed by another sample.
SMILES,PGC1a acetyl inh,Ecoli rRNA inh,Cneo AK release,S100A4 inh HTS,C2C12 statin,SIRT5 block
Cc1ccc(NC(=O)c2ccc(CSc3ccccn3)cc2)cc1,-1.8,.,-1.6,.,-65.5,.
C[C@H]1CN([C@@H](C)CO)C(=O)c2cccc(NC(=O)Nc3ccc(F)cc3)c2O[C@H]1CN(C)CC1CC1,-3.6,1.8,.,-3.6,.,-5.1
C[C@@H]1CN([C@H](C)CO)C(=O)CCCn2nncc2CO[C@H]1CN(C)S(=O)(=O)c1ccc(Cl)cc1,6.6,6.5,-0.1,-1.4,-2.8,18.5*!
Cc1noc(C)c1NC(=O)Nc1cccc2c1O[C@@H](CN(C)C(=O)Nc1ccc3c(c1)OCO3)[C@H](C)CN([C@H](C)CO)C2=O,-6.2,1.3,-0.1,-6.9,30.1,-1.4
COc1ccc(-c2ccc3c(c2)C2CC3CCN2C(=O)OCc2ccccc2)cc1 (centres undefined),2.8,12.5,-0.8,-3.0,-24.6,0.4
CCN(CC)C(=O)[C@H]1C[C@H](CC(=O)NC(C)(C)C)C(=O)N2CCc3c([nH]c4cc(CCC(=O)N(C)C)ccc34)[C@]12C,.,2.7,2.0,-2.4,8.9,30.9*
CC(C)(C)C1CCC(C(=O)Nc2ccc(N3CCOCC3)cc2N2CCOCC2)CC1 (centres undefined),3.4,-20.4*,0.3,-5.2,4.3,1.1
COc1cccc(S(=O)(=O)N(C)C[C@H]2OCc3cnnn3CCCC(=O)N([C@H](C)CO)C[C@H]2C)c1,-1.9,-3.5,102.7*!,0.9,12.9,-5.5
O=C(N[C@H]1CC[C@H](CCNC(=O)c2ccccc2F)O[C@H]1CO)c1ccc2c(c1)OCO2,4.4,1.7,44.5,-0.6,-1.7,6.6
C[C@@H]1CN([C@@H](C)CO)C(=O)c2cc(NC(=O)c3ccncc3)ccc2O[C@H]1CN(C)Cc1ccc(Oc2ccccc2)cc1,-11.5,-1.7,-1.6,-10.0,-77.7,16.4*
Cc1cc(C)c2c(c1)OC(=O)CC2c1ccc2c(c1)OCO2 (centres undefined),4.1,-37.4,-5.2,17.5,-3.0,-5.2
CC=Cc1ccc2n(c1=O)C[C@@H]1[C@@H](CO)[C@H](C(=O)NCCC)N(CCC(F)(F)F)[C@H]21 (mixture of isomers),2.8,2.5,-1.4,1.8,-16.5,1.1
C[C@H]1CN([C@@H](C)CO)C(=O)Cc2cc(NC(=O)CCCCCC(=O)Nc3ccccc3N)ccc2O[C@@H]1CN(C)Cc1ccc(-c2ccccc2)cc1,-6.9,-1.7,-0.9,0.1,132.8*,-1.5
Cc1noc(C)c1NC(=O)Nc1ccc2c(c1)C(=O)N([C@H](C)CO)C[C@H](C)[C@@H](CN(C)Cc1ccc(C(F)(F)F)cc1)OCCCC[C@@H](C)O2,8.1,3.8,2.5,-8.6,.,26.2*
C[C@@H]1CN([C@@H](C)CO)C(=O)c2cc(C#CCN(C)C)cnc2O[C@H]1CN(C)C(=O)NC1CCCC1,-4.0,3.4,0.7,-5.6,60.9,2.7
Cc1nc2sc(C(c3ccco3)N3CCN(c4cccc(Cl)c4)CC3)c(O)n2n1 (centres undefined),-4.9,-38.9*,1.2,4.6,14.3,.
Cc1c(C(=O)N(Cc2ccc(F)cc2)C2CCS(=O)(=O)C2)oc2ccccc12 (centres undefined),6.6,-23.2*,-0.7,14.4,3.4,-1.4
COc1ccc(NC(=S)N2CCN(C/C=C/c3ccccc3)CC2)cc1,.,-17.9,.,-0.8,.,-4.2
Nc1c(/C=C2/C=CC(=O)C(O)=C2)c(=O)nc2sc(CC(=O)N3CCCC3)nn12,.,8.0,1.1,-2.1,0.1,28.8*
Cc1ccc(-c2nc(CS(=O)CC(=O)NC3CCCCC3)c(C)o2)cc1 (centres undefined),-19.1,-7.2,1.1,-3.0,104.9*,-2.7
CC(C)CC(NS(=O)(=O)c1ccc2[nH]c(=O)c(=O)[nH]c2c1)C(=O)O (centres undefined),2.2,11.3,.,4.4,.,2.5
COc1ccc(-n2c(-c3ccc(Cl)cc3Cl)n[nH]c2=S)c(OC)c1,-6.1,-32.5*,0.8,-2.2,3.1,-1.0
Nc1c(/C=C2/C=CC(=O)C(O)=C2)c(=O)nc2sc(CC(=O)N3CCCCC3)nn12,-11.1,7.3,-2.7,-2.1,-1.6,43.1*
CCN1C(=O)C(C)S/C1=N\S(=O)(=O)c1ccc(Cl)s1 (centres undefined),0.1,.,-0.9,.,135.9*,.
Cn1c(=O)c2c(nc(N/N=C/c3ccncc3)n2Cc2ccccc2)n(C)c1=O,-7.4,-29.2*,-2.5,-2.5,-1.2,0.3
SMILES,PGC1a acetyl inh,Ecoli rRNA inh,Cneo AK release,S100A4 inh HTS,C2C12 statin,SIRT5 block
Cc1cccc(S(=O)(=O)N2CC[C@@H]3[C@H](CO)Nc4ccc(C#Cc5ccc(F)cc5)cc4[C@@H]32)c1,-3.5,-7.2,0.1,97.4*,-4.3,6.4
O=[N+]([O-])c1ccc(Oc2cccc(F)c2)c2ccncc12,70.6*,.,.,.,.,.
COc1cc(/C=C(/C(=O)c2cccs2)c2nc3ccccc3[nH]2)cc(OC)c1O,-1.1,15.1,.,-3.0,119.5*,2.9
Cc1cc(/C=N/Nc2ccc([N+](=O)[O-])cn2)c(C)n1-c1ccc(C(=O)O)cc1,.,1.3,.,-0.3,.,31.8*
C[C@@H]1CN([C@H](C)CO)C(=O)c2cccc(NC(=O)C3CC3)c2O[C@H]1CN(C)Cc1ccc(-c2ccccc2)cc1,8.4,-2.7,11.6,-8.1,-15.3,8.5
C[C@H](CO)N1C[C@H](C)[C@@H](CN(C)S(=O)(=O)c2ccc(F)cc2)Oc2cc(-c3cccc(F)c3)ccc2S1(=O)=O,-9.6,0.2,5.3,17.2,7.0,16.7*
CC1OC2CC(=O)OC2C2=C1C(=O)c1c(O)cccc1C2=O (centres undefined),78.4*,.,-5.2,-17.7,-304.5,.
COc1ccccc1Cc1c(-c2ccc(OC)c(OC)c2)nc2ccc(Br)cn12,-2.2,-4.5,3.5,-16.2,-56.9,-1.4
CC1=CCC2C(=O)N(CCc3c[nH]c4ccccc34)C(=O)C2C1 (centres undefined),-3.2,.,-2.4,.,-16.2,.
COc1ccccc1N1CCN(C(=O)c2[nH]c(C(F)(F)F)nc2-c2ccccc2)CC1,6.0,-8.4,-2.8,-1.4,-58.3,-4.8
O=C(C[C@H]1C[C@H]2c3cc(NC(=O)Nc4ccccc4F)ccc3O[C@H]2[C@H](CO)O1)NCc1ccncc1,6.6,-0.5,-2.9,0.0,8.3,.
Cc1ccc(-c2ccc3c(c2)O[C@@H](CN(C)Cc2ccc(F)cc2)[C@@H](C)CN([C@@H](C)CO)S3(=O)=O)cc1,-15.4,-6.8,-8.1,-5.6,-104.4,5.1
c1ccc(-c2ncc(CN3CCN(c4ccccn4)CC3)[nH]2)cc1,27.3,5.6,-1.0,-0.5,79.0*,-5.0
O=S1(=O)N[C@@H](Cc2ccccc2)COc2cccc(N3CCCCC3)c21,.,-35.1,.,-2.4,.,0.1
